Results reported in ChEMBL document CHEMBL1138516, “Synthesis and biophysical characterization of chlorambucil anticancer ether lipid prodrugs” (J Med Chem, 2009).

How the values were obtained:
Assay type in all cases: functional, cell-based
[1] = Cytotoxicity against human ES2 cells assessed as cell viability after 48 hrs by MTT assay; conditions: ES-2, 48 h
Procedure, shortened: (§1)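 HT-29 colon and ES-2 ovarian cells were grown in McCoy's 5A with 10% FCS and 1% Pen-Strep, and MT-3 breast cells in RPMI. Cells were seeded at 1 × 10⁴ per well 24 h before dosing. Free drug was given in DMSO/water (final DMSO max 0.5%). Liposomes were diluted in PBS, with lipid content set by phosphorus analysis. Exposure lasted 24 h, then cells were washed and kept 48 h in complete medium.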

HT-29 [2] = experiment: Cytotoxicity against human HT-29 cells assessed as cell viability after 48 hrs by MTT assay in presence of Agkistrodon piscivorus secreted PLA2; conditions: HT-29, 48 h
Procedure, shortened: (§2)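 These lines follow the same protocol: HT-29 and ES-2 cells in McCoy's 5A with 10% FCS and 1% Pen-Strep, MT-3 cells in RPMI, seeded at 1 × 10⁴ per well 24 h ahead. Liposomal prodrugs in PBS were given with Agkistrodon piscivorus piscivorus venom sPLA₂ at 5 nM final. Exposure lasted 24 h, then cells were washed and given 48 h recovery in complete medium.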

HT-29 [3] = experiment: Cytotoxicity against human HT-29 cells assessed as cell viability after 48 hrs by MTT assay; conditions: HT-29, 48 h; procedure, shortened: as §1
[4] = Cytotoxicity against human MT3 cells assessed as cell viability after 48 hrs by MTT assay in presence of Agkistrodon piscivorus secreted PLA2; conditions: MT-3, 48 h; procedure, shortened: as §2
[5] = Cytotoxicity against human ES2 cells assessed as cell viability after 48 hrs by MTT assay in presence of Agkistrodon piscivorus secreted PLA2; conditions: ES-2, 48 h; procedure, shortened: as §2
[6] = Cytotoxicity against human MT3 cells assessed as cell viability after 48 hrs by MTT assay; conditions: MT-3, 48 h; procedure, shortened: as §1

CCCCCCCCCCCCCCCCCCOC[C@H](COP(=O)(O)OC[C@@H](O)CO)OC(=O)CCCc1ccc(N(CCCl)CCCl)cc1
IC50 [1]: 97 µM
IC50 (HT-29 [2]): 10 µM
IC50 (HT-29 [3]): > 200 µM
IC50 [4]: 36 µM
IC50 [5]: 8 µM
IC50 [6]: > 200 µM

CCCCCCCCCCCCCCCCCCOC[C@H](COP(=O)([O-])OCC[N+](C)(C)C)OC(=O)CCCc1ccc(N(CCCl)CCCl)cc1
IC50 (HT-29 [2]): 32 µM
IC50 (HT-29 [3]): > 200 µM
IC50 [4]: 36 µM
IC50 [6]: > 200 µM

CCCCCCCCCCCCCCCCCCOC[C@@H](O)COP(=O)([O-])OCC[N+](C)(C)C
IC50 [1]: 30 µM
IC50 (HT-29 [3]): 18 µM
IC50 [6]: 35 µM

O=C(O)CCCc1ccc(N(CCCl)CCCl)cc1 [CHLORAMBUCIL]
IC50 [1]: 34 µM
IC50 (HT-29 [3]): 70 µM
IC50 [6]: 95 µM
